Measurements of several laboratories.
Compare with care: the assays were run in different laboratories.
Medium: plasma

C=CC(=O)NC1CCN(c2ncc3ncnc(Nc4ccc(Oc5ccc6c(c5)ncn6C)c(C)c4)c3n2)CC1  AUC(0-inf) (male human; oral, 60 mg, single dose, healthy volunteers): 14.2 µM·h
COc1ccc(-c2c(Nc3ccccn3)[nH]c3c(C4=CCCCC4)c(-c4ccccc4)nn3c2=O)cc1  AUC(0-t) (human; oral, 200 mg once daily, multiple doses, steady state, patients): 108000 ng·h/mL
COc1ccc2c(c1)CN(C(=O)CCN1CCC(Cc3ccccc3)CC1)CC[S@@+]2[O-]  AUC(0-inf) (male human; intravenous, 0.05 mg/kg, healthy volunteers): 250 ng·h/mL
COc1ccc(F)cc1C(=O)NCc1ccc(-c2nn([C@@H](C)C(F)(F)F)c(N)c2C(N)=O)cc1  AUC(0-inf) (human; oral, 200 mg, single dose, fasted): 90200 ng·h/mL
O=C(COc1ccc(Cl)cc1)NC12CC(c3nnc([C@H]4C[C@@H](OC(F)(F)F)C4)o3)(C1)C2  AUC (human; oral, 145 mg, multiple doses, once daily, steady state, healthy volunteers): 141 µM·h
CC(=O)N(C)[C@H]1CCN(C(=O)c2cnc3c(c2)C[C@](C)(c2ccc(F)cc2)N3)C1  AUC(0-inf) (male human; oral, 15 mg, multiple doses, once daily): 2.22 µM·h
OC[C@H]1O[C@@H](c2cc(Cc3ccc(C4CC4)cc3)c(Cl)c3c2CCO3)[C@H](O)[C@@H](O)[C@@H]1O  AUC(0-inf) (human; oral, 0.3 mg, single dose, fasted): 33.3 ng·h/mL
CC(C)n1c(C2CCNCC2)nc2c([N+](=O)[O-])c(Br)c(Br)cc21  AUC(0-t) (human; oral, 150 mg, patients): 2880 ng·h/mL
